# In ChEMBL document CHEMBL3870322, “New telmisartan-derived PPARγ agonists: Impact of the 3D-binding mode on the pharmacological profile” (Eur J Med Chem, 2016):
# pEC50: −log10 of the molar value. Calls of active or inactive are those of the source. No cut-off for these calls is given here.
# Legend:
# [1] = test system: 3T3-L1; assay: Induction of triglyceride accumulation in insulin-stimulated mouse 3T3L1 preadipocytes at 10 uM after 9 days by Oil-Red O staining based assay relative to control
# [2] = target: T1, Peroxisome proliferator-activated receptor gamma (Homo sapiens, UniProt P37231); assay: Transactivation at Gal4 fused PPARgamma LBD (unknown origin) expressed in African green monkey COS7 cells after 42 hrs by luciferase assay; type: cell-based, COS-7
# T1 sequence (P37231 whole entry): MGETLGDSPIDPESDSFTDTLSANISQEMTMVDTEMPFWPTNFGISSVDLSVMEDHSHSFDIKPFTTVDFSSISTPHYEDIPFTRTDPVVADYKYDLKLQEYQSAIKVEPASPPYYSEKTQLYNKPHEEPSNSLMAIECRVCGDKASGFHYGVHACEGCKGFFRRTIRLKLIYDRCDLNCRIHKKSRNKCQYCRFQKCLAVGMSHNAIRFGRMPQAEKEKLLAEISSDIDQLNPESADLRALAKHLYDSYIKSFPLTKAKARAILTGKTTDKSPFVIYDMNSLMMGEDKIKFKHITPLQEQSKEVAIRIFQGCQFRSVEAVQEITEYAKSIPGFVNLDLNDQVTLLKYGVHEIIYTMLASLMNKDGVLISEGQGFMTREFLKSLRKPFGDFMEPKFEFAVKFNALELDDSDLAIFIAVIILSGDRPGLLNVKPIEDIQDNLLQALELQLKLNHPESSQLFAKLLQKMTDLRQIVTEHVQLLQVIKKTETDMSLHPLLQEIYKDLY
# [3] = target: T2, Peroxisome proliferator-activated receptor gamma (Homo sapiens) (UniProt P37231); assay: Intrinsic activity at Gal4 fused PPARgamma LBD (unknown origin) expressed in African green monkey COS7 cells after 42 hrs by luciferase assay relative to pioglitazone; type: cell-based; settings: COS-7
# T2 sequence (whole entry): T1 sequence (P37231 whole entry)
# Procedure, shortened: (§1)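 COS-7 cells (10⁴/well, 24 h, 37 °C, 5% CO₂) transfected in serum-free medium with pGal5-TK-Luc, pGal4-hPPARγ-LBD and pRenilla-CMV (Lipofectamine 2000). After 4 h, compound or DMSO added across a concentration series. Dual-luciferase readout at 42 h, firefly normalized to Renilla. Maximal activation expressed as % of pioglitazone. Mean SD of three independent experiments, each run in triplicate.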
# [4] = Growth inhibition of African green monkey COS7 cells at 50 uM after 72 hrs by crystal violet staining based assay; type: cell-based, COS-7; settings: chlorocebus aethiops; for growth inhibition (GI): cos-7, 72 h, 50 µM; for inhibition at 72 h, 50 µM: COS7 cells, read-out: GI
# Procedure, shortened: (§2)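 Cells seeded in complete DMEM, LNCaP at 5×10⁴/well on poly-D-lysine-coated wells, COS-7 at 3×10⁴/well. After 24 h at 37 °C, compound added at 50 µM final (DMSO vehicle). Exposure 72 h, then PBS wash, fixation in 1% […]/PBS, crystal violet staining of chromatin, absorbance 590 nm. Biomass given as % of vehicle control; mean SD of at least two independent experiments.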
# [5] = target: T3, Peroxisome proliferator-activated receptor gamma (Mus musculus, UniProt P37238); assay: Full agonist activity at PPARgamma in mouse 3T3L1 preadipocytes assessed as increase in insulin induced adipocyte differentiation by measuring triglyceride accumulation at 1 to 10 uM after 9 days by Oil-Red O staining based assay relative to control; type: cell-based; settings: 216 h
# T3 sequence (P37238 whole entry): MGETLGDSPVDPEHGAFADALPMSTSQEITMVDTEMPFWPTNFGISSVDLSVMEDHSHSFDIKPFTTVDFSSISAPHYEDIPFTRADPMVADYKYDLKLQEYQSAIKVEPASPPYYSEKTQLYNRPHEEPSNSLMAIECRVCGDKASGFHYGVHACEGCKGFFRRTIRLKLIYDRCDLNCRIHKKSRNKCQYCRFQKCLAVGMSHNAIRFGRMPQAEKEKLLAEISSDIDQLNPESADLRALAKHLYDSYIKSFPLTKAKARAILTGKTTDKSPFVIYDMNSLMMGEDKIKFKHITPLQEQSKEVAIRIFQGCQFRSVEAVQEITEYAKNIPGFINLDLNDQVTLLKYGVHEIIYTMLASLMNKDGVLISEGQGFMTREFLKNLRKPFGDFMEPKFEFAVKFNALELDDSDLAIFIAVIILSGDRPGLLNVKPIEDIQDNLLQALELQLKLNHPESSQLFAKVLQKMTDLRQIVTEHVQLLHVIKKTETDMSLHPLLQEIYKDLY
# [6] = target: T3, Peroxisome proliferator-activated receptor gamma; assay: Full agonist activity at PPARgamma in mouse 3T3L1 preadipocytes assessed as increase in insulin induced adipocyte differentiation by measuring triglyceride accumulation at 1 uM after 9 days by Oil-Red O staining based assay; type: cell-based; settings: 216 h
# Procedure, shortened: (§3)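 Postconfluent 3T3-L1 cells (DMEM, 10% FCS) differentiated over 9 days: 3 days with insulin (0.17 µM) plus dexamethasone (1 µM), 3 days with insulin (0.17 µM), then 3 days medium alone. Compound present throughout at 1 or 10 µM; DMSO vehicle. Day 9: PBS wash, Oil-Red O staining 1 h, dye extracted with 80% isopropanol, A515 read, expressed as ratio to vehicle; mean SD, three independent experiments.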
# [7] = (§4) Growth inhibition of human LNCAP cells expressing PPARgamma at 50 uM after 72 hrs by crystal violet staining based assay; type: functional; settings: read-out: GI
# Procedure, shortened: as §2
# [8] = test system: LNCaP; assay: as §4; type: functional
# Procedure, shortened: as §2
# [9] = target: T3, Peroxisome proliferator-activated receptor gamma; assay: Full agonist activity at PPARgamma in mouse 3T3L1 preadipocytes assessed as increase in insulin induced adipocyte differentiation by measuring triglyceride accumulation at 10 uM after 9 days by Oil-Red O staining based assay relative to control; type: cell-based; settings: 216 h
# Procedure, shortened: as §3
# [10] = target: T2, Peroxisome proliferator-activated receptor gamma (Homo sapiens); assay: Intrinsic activity at Gal4 fused PPARgamma LBD (unknown origin) expressed in African green monkey COS7 cells at 20 uM after 42 hrs by luciferase assay relative to pioglitazone; type: cell-based; settings: COS-7
# Procedure, shortened: as §1
SMILES,pEC50 [2],%max [3] [%],%max [10] [%],fold change (FC) [1],growth inhibition (GI) [4],Activity [5],Activity [6],"inhibition at 72 h, 50 µM [4] [%]",inhibition of growth at 50 µM [7] [%],growth inhibition (GI) [8],fold change (FC) [9]
CCCc1nc2ccccc2n1Cc1ccc(-c2ccc(C(=O)O)cc2)cc1,5.73,84.1,,1.2,Non-Toxic,,,,,,
CCCCCCCc1nc2ccccc2n1Cc1ccc(-c2ccccc2C(=O)O)cc1,6.77,82.5,,,Non-Toxic,Active,,,,,
CCCCCCc1nc2ccccc2n1Cc1ccc(-c2ccccc2C(N)=O)cc1,5.51,37.8,,,,,Active,92.8,78.5,,
CCCCCCCc1nc2ccccc2n1Cc1ccc(-c2ccccc2C(N)=O)cc1,6.08,32.8,,,Toxic,,Active,,,Active,
CCCc1nc2c(C)cc(-c3nc4ccccc4n3C)cc2n1Cc1ccc(-c2ccccc2C(=O)O)cc1 [TELMISARTAN],5.33,50.9,,,Non-Toxic,,,,,,2
CCc1ccc(CCOc2ccc(CC3SC(=O)NC3=O)cc2)nc1 (stereo not given) [PIOGLITAZONE],,,,,Non-Toxic,,,,55.8,,
CCCCCCc1nc2ccccc2n1Cc1ccc(-c2ccccc2C(=O)O)cc1,6.68,75,,,Non-Toxic,Active,,,,,
CCCC1Sc2ccccc2N1Cc1ccc(-c2ccccc2C(N)=O)cc1 (stereo not given),,,33.1,,,,,69.2,79,,
CCCC1Sc2ccccc2N1Cc1ccc(-c2ccccc2C(=O)O)cc1 (stereo not given),5.98,57.4,,,Non-Toxic,,,,,,> 3
CCCc1nc2ccccc2n1Cc1ccc(-c2ccccc2C(=O)O)cc1,5.38,49.6,,3.2,Non-Toxic,,,,,,

# More lines, main results first:
pEC50 [2],%max [3] [%],%max [10] [%],SMILES,fold change (FC) [1],growth inhibition (GI) [4],Activity [5],Activity [6],"inhibition at 72 h, 50 µM [4] [%]",inhibition of growth at 50 µM [7] [%],growth inhibition (GI) [8],fold change (FC) [9]
5.41,16.2,,CCCCCc1nc2ccccc2n1Cc1ccc(-c2ccccc2C(N)=O)cc1,,Toxic,,Active,,,Active,
5.10,21.7,,CCCc1cc2ccccc2n1Cc1ccc(-c2ccccc2C#N)cc1,,,,,36.8,27.4 to 54.1,,
5.30,51.3,,CCCc1nc2ccccc2n1Cc1ccc(-c2ccccc2C#N)cc1,,,,,61.9,61.9,,
6.40,55.4,,CCCCCc1nc2ccccc2n1Cc1ccc(-c2ccccc2C(=O)O)cc1,,Non-Toxic,Active,,,,,
5.50,21.1,,CCCc1nc2ccccc2n1Cc1ccc(-c2ccccc2C(N)=O)cc1,,,,,33,33,,
5.73,40,,CCCc1cc2ccccc2n1Cc1ccc(-c2ccccc2C(=O)O)cc1,,,,,,27.4 to 54.1,,> 3
,11,,CCCc1cc2ccccc2n1Cc1ccc(-c2ccccc2C(N)=O)cc1,,,,,,27.4 to 54.1,,
5.20,44.7,,CCCc1nc2ccccc2n1Cc1ccc(-c2cccc(C(=O)O)c2)cc1,2.5,Non-Toxic,,,,,,
